Measured values published in PMC12166265 (Clinical Pharmacology and Therapeutics, 2025).
Like-named read-outs stand apart in the source and are kept apart here. Blank lines part the entries; values can stand above or below the compound they belong to.

Tests used:
[1] = target: T1, BCRP (Homo sapiens, UniProt Q9UNQ0); type: cell-based
T1 sequence (Q9UNQ0 1-655): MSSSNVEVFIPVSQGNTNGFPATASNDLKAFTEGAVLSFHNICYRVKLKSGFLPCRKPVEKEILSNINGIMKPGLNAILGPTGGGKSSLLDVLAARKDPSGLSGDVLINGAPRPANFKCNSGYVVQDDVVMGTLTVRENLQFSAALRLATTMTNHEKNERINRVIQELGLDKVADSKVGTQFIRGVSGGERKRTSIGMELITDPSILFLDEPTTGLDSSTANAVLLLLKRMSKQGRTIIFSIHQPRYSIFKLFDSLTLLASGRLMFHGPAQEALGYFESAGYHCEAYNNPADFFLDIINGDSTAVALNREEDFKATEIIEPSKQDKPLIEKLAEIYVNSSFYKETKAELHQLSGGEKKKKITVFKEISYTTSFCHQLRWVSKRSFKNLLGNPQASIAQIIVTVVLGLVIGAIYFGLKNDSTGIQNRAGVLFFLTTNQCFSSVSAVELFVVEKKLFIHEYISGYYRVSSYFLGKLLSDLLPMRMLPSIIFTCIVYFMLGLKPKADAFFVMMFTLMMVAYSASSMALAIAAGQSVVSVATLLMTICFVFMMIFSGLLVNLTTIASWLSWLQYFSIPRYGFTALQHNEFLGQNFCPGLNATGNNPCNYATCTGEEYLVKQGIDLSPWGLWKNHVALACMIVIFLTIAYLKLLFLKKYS
Summary of the method: (§1)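 Transporter-overexpressing HEK293 cells were cultured in DMEM with 10% FBS, 1% penicillin/streptomycin and selection antibiotics at 37°C, 5% CO₂. Test compounds were screened at 10 μM and 30 μM, and uptake was quantified as normalised peak areas. For OATP1B1/1B3, uptake was compared with empty-vector cells, and for OATP1B1 also with cells treated with the inhibitor cyclosporine A.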

[2] = target: T2, OATP1B1 (Homo sapiens, UniProt Q9Y6L6); type: cell-based; conditions: HEK293 OATP1B1 cells
T2 sequence (Q9Y6L6 1-691): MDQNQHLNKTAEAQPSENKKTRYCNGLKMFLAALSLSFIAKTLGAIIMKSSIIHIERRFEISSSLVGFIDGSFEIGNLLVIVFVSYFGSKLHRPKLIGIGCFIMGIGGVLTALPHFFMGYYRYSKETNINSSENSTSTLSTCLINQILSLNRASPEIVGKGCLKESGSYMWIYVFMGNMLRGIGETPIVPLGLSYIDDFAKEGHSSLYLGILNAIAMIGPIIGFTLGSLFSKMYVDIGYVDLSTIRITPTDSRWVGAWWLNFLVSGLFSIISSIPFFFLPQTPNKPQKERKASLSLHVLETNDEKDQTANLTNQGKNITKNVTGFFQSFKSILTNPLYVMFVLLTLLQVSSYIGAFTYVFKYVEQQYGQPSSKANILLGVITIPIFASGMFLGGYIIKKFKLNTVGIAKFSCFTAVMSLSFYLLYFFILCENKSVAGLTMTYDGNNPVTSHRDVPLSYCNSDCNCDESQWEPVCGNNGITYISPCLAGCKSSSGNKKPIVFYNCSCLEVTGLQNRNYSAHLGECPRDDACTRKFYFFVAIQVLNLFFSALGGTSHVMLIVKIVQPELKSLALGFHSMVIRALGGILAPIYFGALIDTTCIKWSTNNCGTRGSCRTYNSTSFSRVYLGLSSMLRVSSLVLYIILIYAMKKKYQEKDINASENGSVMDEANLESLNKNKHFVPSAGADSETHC
Summary of the method: as §1

[3] = target: T3, OATP1B3 (Homo sapiens, UniProt Q9NPD5); assay: Substrate screening in HEK293 cells expressing OATP1B3; type: cell-based
T3 sequence (Q9NPD5 1-702): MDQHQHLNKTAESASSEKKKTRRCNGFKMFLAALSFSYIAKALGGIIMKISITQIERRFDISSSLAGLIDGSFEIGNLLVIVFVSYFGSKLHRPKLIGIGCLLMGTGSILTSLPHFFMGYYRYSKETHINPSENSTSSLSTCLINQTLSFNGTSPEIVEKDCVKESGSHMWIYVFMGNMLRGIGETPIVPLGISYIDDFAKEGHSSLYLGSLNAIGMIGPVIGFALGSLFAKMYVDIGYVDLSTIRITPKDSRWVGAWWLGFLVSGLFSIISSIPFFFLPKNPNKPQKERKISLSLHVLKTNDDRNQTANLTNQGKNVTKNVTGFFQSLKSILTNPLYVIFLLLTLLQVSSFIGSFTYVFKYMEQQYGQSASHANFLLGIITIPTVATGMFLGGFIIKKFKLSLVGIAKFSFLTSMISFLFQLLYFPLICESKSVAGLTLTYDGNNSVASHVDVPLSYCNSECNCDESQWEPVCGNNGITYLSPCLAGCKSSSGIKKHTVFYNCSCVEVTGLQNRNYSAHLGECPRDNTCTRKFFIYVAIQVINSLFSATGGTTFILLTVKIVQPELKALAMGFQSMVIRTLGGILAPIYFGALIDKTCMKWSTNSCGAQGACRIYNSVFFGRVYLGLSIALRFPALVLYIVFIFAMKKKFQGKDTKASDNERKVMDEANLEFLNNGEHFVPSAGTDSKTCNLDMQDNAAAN
Summary of the method: as §1

[4] = target: P-gp (Homo sapiens, UniProt P08183); assay: Inhibitor screening of [3H]digoxin accumulation in HEK293 cells expressing P-gp; type: cell-based
Sequence of P-gp (P08183 whole entry): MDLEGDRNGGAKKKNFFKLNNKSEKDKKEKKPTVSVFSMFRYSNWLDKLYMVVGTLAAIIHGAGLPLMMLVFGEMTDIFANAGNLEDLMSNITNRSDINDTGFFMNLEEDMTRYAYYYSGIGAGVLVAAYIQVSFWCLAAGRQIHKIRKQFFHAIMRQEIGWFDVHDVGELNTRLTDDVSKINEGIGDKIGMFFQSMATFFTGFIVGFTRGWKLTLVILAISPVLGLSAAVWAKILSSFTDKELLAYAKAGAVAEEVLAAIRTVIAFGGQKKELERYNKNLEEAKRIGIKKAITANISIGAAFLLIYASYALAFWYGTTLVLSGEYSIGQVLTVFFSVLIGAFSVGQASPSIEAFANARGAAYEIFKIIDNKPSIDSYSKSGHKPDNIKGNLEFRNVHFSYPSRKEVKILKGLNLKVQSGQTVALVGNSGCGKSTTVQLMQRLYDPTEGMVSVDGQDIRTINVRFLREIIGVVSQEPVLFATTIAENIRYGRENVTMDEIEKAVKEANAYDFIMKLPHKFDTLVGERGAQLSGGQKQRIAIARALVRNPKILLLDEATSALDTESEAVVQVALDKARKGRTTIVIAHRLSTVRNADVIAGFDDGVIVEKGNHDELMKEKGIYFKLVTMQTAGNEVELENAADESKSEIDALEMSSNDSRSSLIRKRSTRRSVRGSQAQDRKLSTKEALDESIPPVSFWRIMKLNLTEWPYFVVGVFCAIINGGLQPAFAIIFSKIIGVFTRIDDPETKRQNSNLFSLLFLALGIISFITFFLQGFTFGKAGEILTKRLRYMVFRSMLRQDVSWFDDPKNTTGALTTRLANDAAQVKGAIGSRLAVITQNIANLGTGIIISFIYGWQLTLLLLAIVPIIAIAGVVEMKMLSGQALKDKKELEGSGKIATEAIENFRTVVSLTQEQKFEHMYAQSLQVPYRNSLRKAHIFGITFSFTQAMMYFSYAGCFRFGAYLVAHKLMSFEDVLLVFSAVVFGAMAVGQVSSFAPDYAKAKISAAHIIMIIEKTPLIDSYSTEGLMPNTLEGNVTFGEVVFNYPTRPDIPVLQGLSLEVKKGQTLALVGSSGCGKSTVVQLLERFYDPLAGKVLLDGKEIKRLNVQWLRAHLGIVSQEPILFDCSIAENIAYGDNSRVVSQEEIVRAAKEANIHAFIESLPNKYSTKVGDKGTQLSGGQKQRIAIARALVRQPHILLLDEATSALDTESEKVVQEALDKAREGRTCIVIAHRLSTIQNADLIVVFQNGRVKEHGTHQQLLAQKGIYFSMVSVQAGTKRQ
Summary of the method: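 HEK293 lines overexpressing the named transporter were grown in DMEM with 10% FBS, 1% penicillin/streptomycin and line-specific selection antibiotics, at 37°C, humidified, 5% CO₂. Cell-based uptake assays measured inhibition of transporter activity.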

[5] = type: in vivo, human; conditions: for Effect of eltrombopag administration on plasma concentrations (in words): eltrombopag 75 mg daily for 5 days
[6] = tested on: ABCG2 p.Q141K variant; type: in vivo, human; conditions: two p.Q141K (CA) vs nine REF (CC) individuals; T = 0 h
Summary of the method: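 Open-label fixed-sequence crossover in 11 healthy non-smoking adults aged 18–64. Single oral rosuvastatin 10 mg given after an overnight fast, with fasting continued 4 h. Heparinised venous plasma was stored at −70°C and analysed by LC–MS. ABCG2 c.421C>A was genotyped blind by PCR and Sanger sequencing. Nine CC and two CA subjects were compared at T = 0 h and by noncompartmental PK, using log-transformed geometric means and unpaired t-tests.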

[7] = tested on: BCRP; conditions: 14 healthy males, BMS-986371; cited from earlier work
[8] = both, human, plasma, oral, 10 mg
[9] = both, human, plasma, oral, 10 mg, AUC0−4, rosuvastatin alone arm, geometric mean (90% CI)
[10] = both, human, plasma, oral, AUC0−4, rosuvastatin + eltrombopag arm, geometric mean (90% CI)

- Uptake in BCRP-expressing HEK293 cells compared to same cell line with Ko143 ([1]; 10 μM and 30 μM, 30 min): significantly reduced
- BCRP substrate classification ([1]; HEK293 BCRP cells): BCRP substrates
- OATP1B1 substrate classification [2]: not substrates
- OATP1B3 substrate classification [3]: not substrates
- Effect on intracellular accumulation of P-gp substrate [3H]digoxin [4]: did not affect
- AUC0−24, geometric mean ratio (90% CI) of rosuvastatin + eltrombopag arm to rosuvastatin alone arm ([5]; both, human, plasma, oral): 0.95 (0.89–1.02); P = 0.38
- C0 at 0 h ([5]; both, human, plasma, oral): 0.57 ng/mL
- Cmax ([5]; both, human, plasma, oral): 0.7 ng/mL
- C0 at 0 h [5, 8]: 0.64 ng/mL
- Cmax [5, 8]: 0.7 ng/mL
- AUC(0-t) [5, 9]: 2.13 ng·h/mL
- AUC(0-t) [5, 10]: 2.1 ng·h/mL
- Effect of eltrombopag administration on plasma concentrations (in words) [5]: did not lead to corresponding increases
- AUC0−4, geometric mean ratio (90% CI) of rosuvastatin + eltrombopag arm to rosuvastatin alone arm ([5]; human, in vivo): 0.98 (0.91–1.07); P = 0.78
- Cmax, geometric mean ratio (90% CI) of rosuvastatin + eltrombopag arm to rosuvastatin alone arm ([5]; human, in vivo): 1.01 (0.93–1.09); P = 0.96
- Food effects, fasted (AUC0−4) vs fed (AUC4−8) ([5]; human, in vivo): No food effects
- Baseline concentrations, heterozygous p.Q141K vs homozygous reference allele [6]: significantly higher
SMILES: O=C(O)c1c(O)c(Cl)cc(Br)c1O [BCDBA, 3‐bromo‐5‐chloro‐2,6‐dihydroxybenzoic acid]

- C0 at 0 h ([5]; both, human, plasma, oral): 2.79 ng/mL
- Cmax ([5]; both, human, plasma, oral): 3.61 ng/mL
- AUC [5, 8]: 11.7 ng·h/mL
- C0 at 0 h [5, 8]: 2.72 ng/mL
- Cmax [5, 8]: 4.16 ng/mL
- AUC(0-t) [5, 9]: 10.6 ng·h/mL
- AUC(0-t) ([5]; both, human, plasma, oral, 10 mg, AUC0−24, rosuvastatin alone arm, geometric mean (90% CI)): 65.9 ng·h/mL
- AUC(0-t) ([5]; both, human, plasma, oral, 10 mg, mean riboflavin AUC0−4, fasted state, rosuvastatin alone arm): 10.6 ng·h/mL
- AUC(0-t) [5, 10]: 10.2 ng·h/mL
- AUC(0-t) ([5]; both, human, plasma, oral, AUC0−24, rosuvastatin + eltrombopag arm, geometric mean (90% CI)): 65.6 ng·h/mL
- AUC(0-t) ([5]; both, human, plasma, oral, mean riboflavin AUC0−4, fasted state, in the presence of eltrombopag): 9.7 ng·h/mL
- Effect of eltrombopag administration on plasma concentrations (in words) [5]: did not lead to corresponding increases
- Baseline concentrations, heterozygous p.Q141K vs homozygous reference allele [6]: no association
SMILES: Cc1cc2nc3c(=O)[nH]c(=O)nc-3n(C[C@H](O)[C@H](O)[C@H](O)CO)c2cc1C [Riboflavin]
- Increase in riboflavin AUC0−4 [7]: 1.25 fold
- Increase in riboflavin AUC0−24 [7]: 1.14 fold
- Increase in riboflavin Cmax [7]: 1.11 fold
